Source: article PMC5116011 (The Journal of antibiotics, 2016)
Converted amounts (≈) assume the structure as drawn. Read-outs that look alike come from different tables or passages of the source.

Columns and labels:
[1] = tested on: E. faecalis ATCC33186; assay: MIC, microbroth dilution in Mueller-Hinton broth; format: cell-based; details: Enterococcus faecalis, ATCC33186, read-out: MIC EF
Outline: (§1)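 CLSI broth microdilution in cation-adjusted Mueller-Hinton broth. Inocula were grown from MH agar colonies in MH broth, with a final inoculum of 10^5 CFU/ml. Test compound final range was 200–0.2 µg/ml, incubated 37°C for 18–20 h. MIC was the lowest concentration preventing visible growth. Runs were at least duplicate, and the mean MIC was reported.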

[2] = tested on: S. pyogenes ATCC700294; assay: MIC, microbroth dilution in Mueller-Hinton broth; format: cell-based; details: Streptococcus pyogenes, ATCC700294, read-out: MIC SPy
Outline: as §1

[3] = tested on: S. pneumoniae R6; assay: MIC, microbroth dilution in Mueller-Hinton broth; format: cell-based; details: Streptococcus pneumoniae, R6, read-out: MIC SP
Outline: as §1

[4] = tested on: B. anthracis sterne; assay: microbe, parasite or virus in culture; format: cell-based; details: Bacillus anthracis, read-out: MIC BA
[5] = tested on: B. subtilis ATCC23857; assay: MIC, microbroth dilution in Mueller-Hinton broth; format: cell-based; details: Bacillus subtilis, ATCC23857, read-out: MIC BS
Outline: as §1

[6] = tested on: S. aureus -ATCC29213 (MSSA); assay: MIC, microbroth dilution in Mueller-Hinton broth; format: cell-based; details: Staphylococcus aureus, read-out: MIC MSSA
Outline: as §1

[7] = tested on: S. aureus NRS 70 (MRSA); assay: MIC, microbroth dilution in Mueller-Hinton broth; format: cell-based; details: Staphylococcus aureus, MRSA|NRS70, read-out: MIC MRSA
Outline: as §1

[8] = tested on: E. coli BW25113; assay: MIC, microbroth dilution in Mueller-Hinton broth; format: cell-based, Escherichia coli; details: for MIC EC MH+BP/CCCP / MIC EC +: E. coli BW25113; for MIC EC MH+BP/CCCP: MH broth with 30 µg/ml 2,2′-bipyridyl and 50 µg/ml CCCP; for MIC EC +: with clavulanic acid (6µg/ml); for MIC: Escherichia coli, BW25113, read-out: MIC EC, E. coli BW25113, Mueller-Hinton broth (Table 2)
[9] = tested on: E. coli BW25113 ΔtolC derivative JW5503-1; assay: MIC, microbroth dilution in Mueller-Hinton broth; format: cell-based, Escherichia coli; details: for MIC: Escherichia coli
[10] = tested on: P. vulgaris ATCC 33420; assay: MIC, microbroth dilution in Mueller-Hinton broth; format: cell-based; details: Proteus vulgaris, ATCC33420, read-out: MIC PV
[11] = tested on: P. mirabilis ATCC 25933; assay: MIC, microbroth dilution in Mueller-Hinton broth; format: cell-based; details: Proteus mirabilis, ATCC25933, read-out: MIC PM
[12] = tested on: P. aeruginosa PA01; assay: MIC, microbroth dilution in Mueller-Hinton broth; format: cell-based, Pseudomonas aeruginosa; details: for MIC PA MH+BP/CCCP / MIC PA +: P. aeruginosa PA01; for MIC PA MH+BP/CCCP: MH broth with 30 µg/ml 2,2′-bipyridyl and 50 µg/ml CCCP; for MIC PA +: with clavulanic acid (6µg/ml); for MIC: Pseudomonas aeruginosa
[13] = tested on: E. coli BW25113 ΔampC derivative JW4111-2; format: cell-based, Escherichia coli; details: for MIC: Escherichia coli, BW25113, read-out: MIC ECΔampC −
[14] = BW25113, read-out: MIC ECΔtolC MH
[15] = BW25113, read-out: MIC ECΔtolC MH+BP

| SMILES | MIC [1] | MIC [2] | MIC [3] | MIC [4] | MIC [5] | MIC [6] | MIC [7] | MIC EC MH+BP/CCCP [8] | MIC EC + [8] | MIC [8] | MIC ([9]; BW25113, read-out: MIC ECΔtolC) | MIC [9, 14] | MIC [9, 15] | MIC [10] | MIC [11] | MIC PA MH+BP/CCCP [12] | MIC ([12]; PA01, read-out: MIC PA) | MIC ([12]; PA01, read-out: MIC PA MH) | MIC ([12]; PA01, read-out: MIC PA MH+BP) | MIC ([12]; PA01, read-out: MIC PA MH+CCCP) | further results |
| --- | --- | --- | --- | --- | --- | --- | --- | --- | --- | --- | --- | --- | --- | --- | --- | --- | --- | --- | --- | --- | --- |
| CC1(C)SC2C(NC(=O)C(NC(=O)C3=C(O)CNC3=O)c3ccccc3)C(=O)N2C1C(=O)O (stereo not shown) [Compound 2743] | 12.5 µg/mL (≈ 26.3 µM) | < 0.2 µg/mL | < 0.2 µg/mL | 0.78 µg/mL (≈ 1.64 µM) | 0.78 µg/mL (≈ 1.64 µM) | 0.78 µg/mL (≈ 1.64 µM) | 25 µg/mL (≈ 52.7 µM) | 12.5 µg/mL (≈ 26.3 µM) | 12.5 µg/mL | 200 µg/mL (≈ 422 µM) | 12.5 µg/mL (≈ 26.3 µM) | 12.5 µg/mL (≈ 26.3 µM) | 6.25 µg/mL (≈ 13.2 µM) | 100 µg/mL (≈ 211 µM) | 3.13 µg/mL (≈ 6.6 µM) | 3.13 µg/mL (≈ 6.6 µM) | 25 µg/mL (≈ 52.7 µM) | 25 µg/mL (≈ 52.7 µM) | 12.5 µg/mL (≈ 26.3 µM) | 6.25 µg/mL (≈ 13.2 µM) | MIC ECΔtolC MH+BP/CCCP ([9]; {}): 1.56 µg/mL (≈ 3.29 µM); MIC ECΔtolC MH+CCCP ([9]; {}): 3.13 µg/mL (≈ 6.6 µM); MIC PA + [12]: 12.5 µg/mL; MIC ([12]; PA01, read-out: MIC PA −): 25 µg/mL (≈ 52.7 µM); MIC [13]: 12.5 µg/mL (≈ 26.3 µM); MIC ECΔampC + [13]: 6.25 µg/mL |
| CC(C)C1NC(=O)C(C(=O)NC(C(=O)NC2C(=O)N3C2SC(C)(C)C3C(=O)O)c2ccccc2)=C1O (stereo not shown) [Compound 2744] | 12.5 µg/mL (≈ 24.2 µM) | 0.78 µg/mL (≈ 1.51 µM) | 0.39 µg/mL (≈ 0.755 µM) | 6.25 µg/mL (≈ 12.1 µM) | 3.13 µg/mL (≈ 6.06 µM) | 1.56 µg/mL (≈ 3.02 µM) | 25 µg/mL (≈ 48.4 µM) | 25 µg/mL (≈ 48.4 µM) | 25 µg/mL | 100 µg/mL (≈ 194 µM) | 3.13 µg/mL (≈ 6.06 µM) | 3.13 µg/mL (≈ 6.06 µM) | 3.13 µg/mL (≈ 6.06 µM) | 12.5 µg/mL (≈ 24.2 µM) | 12.5 µg/mL (≈ 24.2 µM) | 25 µg/mL (≈ 48.4 µM) | 25 µg/mL (≈ 48.4 µM) | 25 µg/mL (≈ 48.4 µM) | 50 µg/mL (≈ 96.8 µM) | 12.5 µg/mL (≈ 24.2 µM) | MIC ECΔtolC MH+BP/CCCP ([9]; {}): 0.78 µg/mL (≈ 1.51 µM); MIC ECΔtolC MH+CCCP ([9]; {}): 1.56 µg/mL (≈ 3.02 µM); MIC PA + [12]: 25 µg/mL; MIC ([12]; PA01, read-out: MIC PA −): 25 µg/mL (≈ 48.4 µM); MIC ECΔampC + [13]: 12.5 µg/mL |
| CC1(C)SC2C(NC(=O)C(NC(=O)C3=C(O)C(c4ccccc4)NC3=O)c3ccccc3)C(=O)N2C1C(=O)O (stereo not shown) [Compound 2745] | 12.5 µg/mL (≈ 22.7 µM) | 0.78 µg/mL (≈ 1.42 µM) | 0.39 µg/mL (≈ 0.708 µM) | 6.25 µg/mL (≈ 11.4 µM) | 3.13 µg/mL (≈ 5.68 µM) | 0.78 µg/mL (≈ 1.42 µM) | 25 µg/mL (≈ 45.4 µM) | 12.5 µg/mL (≈ 22.7 µM) | 12.5 µg/mL | 100 µg/mL (≈ 182 µM) | 3.13 µg/mL (≈ 5.68 µM) | 3.13 µg/mL (≈ 5.68 µM) | 1.56 µg/mL (≈ 2.83 µM) | 12.5 µg/mL (≈ 22.7 µM) | 3.13 µg/mL (≈ 5.68 µM) | 12.5 µg/mL (≈ 22.7 µM) | 25 µg/mL (≈ 45.4 µM) | 25 µg/mL (≈ 45.4 µM) | 50 µg/mL (≈ 90.8 µM) | 12.5 µg/mL (≈ 22.7 µM) | MIC ECΔtolC MH+BP/CCCP ([9]; {}): 0.78 µg/mL (≈ 1.42 µM); MIC ECΔtolC MH+CCCP ([9]; {}): 1.56 µg/mL (≈ 2.83 µM); MIC PA + [12]: 25 µg/mL; MIC ([12]; PA01, read-out: MIC PA −): 25 µg/mL (≈ 45.4 µM); MIC [13]: 6.25 µg/mL (≈ 11.4 µM); MIC ECΔampC + [13]: 6.25 µg/mL |
| CC1NC(=O)C(C(=O)NC(C(=O)NC2C(=O)N3C2SC(C)(C)C3C(=O)O)c2ccccc2)=C1O (stereo not shown) [Compound 2746] | 25 µg/mL (≈ 51.2 µM) | 0.39 µg/mL (≈ 0.798 µM) | 0.39 µg/mL (≈ 0.798 µM) | 1.56 µg/mL (≈ 3.19 µM) | 3.13 µg/mL (≈ 6.41 µM) | 1.56 µg/mL (≈ 3.19 µM) | 50 µg/mL (≈ 102 µM) | 12.5 µg/mL (≈ 25.6 µM) | 50 µg/mL | 200 µg/mL (≈ 409 µM) |  |  | 6.25 µg/mL (≈ 12.8 µM) | 100 µg/mL (≈ 205 µM) | 3.13 µg/mL (≈ 6.41 µM) | 12.5 µg/mL (≈ 25.6 µM) | 50 µg/mL (≈ 102 µM) | 50 µg/mL (≈ 102 µM) | 50 µg/mL (≈ 102 µM) | 12.5 µg/mL (≈ 25.6 µM) | MIC ECΔtolC MH+BP/CCCP ([9]; {}): 1.56 µg/mL (≈ 3.19 µM); MIC ECΔtolC MH+CCCP ([9]; {}): 3.13 µg/mL (≈ 6.41 µM); MIC PA + [12]: 25 µg/mL; MIC ([12]; PA01, read-out: MIC PA −): 50 µg/mL (≈ 102 µM); MIC [13]: 50 µg/mL (≈ 102 µM); MIC ECΔampC + [13]: 25 µg/mL |
| CC1(C)S[C@@H]2[C@H](NC(=O)C(C(=O)O)c3ccccc3)C(=O)N2[C@H]1C(=O)O (stereo partly shown) [carbenicillin, reference compound] | 3.13 µg/mL (≈ 8.27 µM) | < 0.2 µg/mL | < 0.2 µg/mL | < 0.2 µg/mL | < 0.2 µg/mL | < 0.2 µg/mL | 6.25 µg/mL (≈ 16.5 µM) | 0.78 µg/mL (≈ 2.06 µM) |  | 100 µg/mL (≈ 264 µM) | 0.09 µg/mL (≈ 0.238 µM) | 1.56 µg/mL (≈ 4.12 µM) | 0.56 µg/mL (≈ 1.48 µM) | 100 µg/mL (≈ 264 µM) | 1.56 µg/mL (≈ 4.12 µM) | 1.56 µg/mL (≈ 4.12 µM) | 100 µg/mL (≈ 264 µM) | 200 µg/mL (≈ 529 µM) | 50 µg/mL (≈ 132 µM) | 25 µg/mL (≈ 66.1 µM) | MIC ECΔtolC MH+CCCP ([9]; E. coli BW25113 ΔtolC JW5503-1, MH broth containing 50 µg/ml CCCP): 0.78 µg/mL (≈ 2.06 µM) |
